Activity calls are given as the source filed them.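 The calls were made as follows, unless noted: active = viability at or below 10% of carrier control in both of two separate runs; inconclusive = viability at or below 10% in only one of the two runs; inactive = the rest.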 Square brackets hold non-standard residues; d marks the D form. Peptide text beside a SMILES is read from it. ξ: configuration not given here. ξV = CC(C)C(N)C(=O)O
Experiments:
[1] = Her2 expression decrease, cell viability multiplex – SKBR3 breast tumor cells, AlphaScreen, ATP viability, primary screen (AID 461;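 active = Her2 level under about 52% in both replicate screens, with viability over 70% of control, limit read from the data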;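 as to Her2 level: lower value means less Her2 protein in the cells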;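 as to viability: percent of carrier control wells set as 100% viability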); settings: SKBR3 Her2 protein level, 18-24 h, measured here: SKBR3 viability, ATP luminescence, at 10 µM
[2] = target: Receptor tyrosine-protein kinase erbB-2 (Homo sapiens) (UniProt P04626); assay: as above; settings: 18-24 h, at 10 µM, stronger effect = lower value
Chain of Receptor tyrosine-protein kinase erbB-2 (Homo sapiens) (P04626 whole entry, looked up): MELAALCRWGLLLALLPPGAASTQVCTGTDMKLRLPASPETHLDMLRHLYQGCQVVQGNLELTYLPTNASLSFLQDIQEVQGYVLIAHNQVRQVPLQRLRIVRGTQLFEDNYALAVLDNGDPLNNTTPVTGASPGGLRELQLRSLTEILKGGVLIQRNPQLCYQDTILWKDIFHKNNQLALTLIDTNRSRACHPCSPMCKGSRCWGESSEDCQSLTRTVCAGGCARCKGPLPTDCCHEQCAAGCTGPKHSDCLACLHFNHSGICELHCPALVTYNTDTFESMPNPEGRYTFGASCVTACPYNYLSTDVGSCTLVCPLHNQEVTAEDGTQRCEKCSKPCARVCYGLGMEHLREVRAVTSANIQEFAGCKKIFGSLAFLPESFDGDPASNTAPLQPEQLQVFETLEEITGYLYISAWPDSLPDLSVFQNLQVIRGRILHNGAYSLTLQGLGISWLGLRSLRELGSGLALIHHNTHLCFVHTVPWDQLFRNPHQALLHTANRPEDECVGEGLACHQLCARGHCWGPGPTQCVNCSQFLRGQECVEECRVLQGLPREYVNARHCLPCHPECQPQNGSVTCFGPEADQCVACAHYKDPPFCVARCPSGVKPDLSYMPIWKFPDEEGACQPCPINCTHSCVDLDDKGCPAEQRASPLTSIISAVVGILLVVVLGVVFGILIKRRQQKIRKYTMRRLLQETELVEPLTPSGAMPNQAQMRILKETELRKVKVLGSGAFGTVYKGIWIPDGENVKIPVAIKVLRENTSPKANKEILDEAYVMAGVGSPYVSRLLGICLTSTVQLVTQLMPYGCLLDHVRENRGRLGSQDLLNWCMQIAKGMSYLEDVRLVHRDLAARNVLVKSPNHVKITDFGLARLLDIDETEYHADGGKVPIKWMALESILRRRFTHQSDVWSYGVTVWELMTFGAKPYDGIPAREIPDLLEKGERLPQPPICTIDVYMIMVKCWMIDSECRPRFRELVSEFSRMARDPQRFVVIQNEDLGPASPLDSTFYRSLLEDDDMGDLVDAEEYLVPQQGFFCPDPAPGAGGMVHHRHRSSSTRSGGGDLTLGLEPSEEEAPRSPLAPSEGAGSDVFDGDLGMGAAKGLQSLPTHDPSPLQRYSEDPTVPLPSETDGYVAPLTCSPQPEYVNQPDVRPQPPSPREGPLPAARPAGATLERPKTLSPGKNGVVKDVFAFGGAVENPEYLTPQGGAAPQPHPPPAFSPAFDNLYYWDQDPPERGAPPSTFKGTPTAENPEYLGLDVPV

[3] = reduced viability of SK-BR-3 breast cancer cells – cell-based, 24 h, human, pilot screen (AID 572); settings: SK-BR-3 viability, CellTiter-Glo luminescence, at 10 µM, stronger effect = lower value;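 also: compound exposure lasted between 18 and 24 h rather than exactly 24 h; 100% = carrier-treated control wells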
[4] = HUVEC growth inhibition – cell-based, human, primary screen (AID 575;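 active = viability at or below 30% in both replicate assays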;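 also: 100% = median of untreated cell wells with 0.1% DMSO on each plate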); settings: HUVEC proliferation, CellTiter-Glo luminescence, 72 h; at 10 µM; stronger effect = lower value
Outline: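 material = primary HUVEC, no more than 12 passages | input = 1250 cells per well | controls = vehicle and MePR control wells | measured by = CTG luminescence | times = 72 h compound incubation | format = collagen-coated 384-well format | read-out = % viability vs DMSO wells | doses = single 10 µM dose, 0.1% DMSO, from 5x medium stock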

[5] = H69AR cell proliferation blockers – human, duplicate replicates, primary screen (AID 580;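 active = viability at or under a set limit in both replicates, limit being median viability minus 3 SD, cut at about 48% in these data, passing the limit was not always enough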;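 also: 100% = mean luminescence of untreated wells and 0% = no signal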); settings: H69AR lung tumor cells viability, ATP luminescence, 72 h; at 10 µM; stronger effect = lower value
[6] = MRP1 drug-resistance reversers in H69AR cells – cell-based, doxorubicin co-treatment, pilot screen (AID 601;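 active = viability loss from added drug above about 55%, and viability with drug at most 40%, in both replicates, limit read from the data, passing the limit was not always enough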); settings: CellTiter-Glo, 72 h, at 10 µM; for differential viability (reversal): stronger effect = higher value
[7] = yeast transport mutant growth inhibition pilot in 384-well plates, post-Golgi transport modulator project (AID 636; in the data active = inhibition above about 31%); settings: absorbance 615 nm, about 18 h, stronger effect = higher value
[8] = growth suppression of yeast trafficking mutant, preliminary HTS, modulators of trafficking downstream of Golgi apparatus project, 1536-format plate, OD 615 nm (AID 637; in the data active = inhibition above about 30%); settings: yeast transport mutant growth, absorbance 615 nm, 18 h; stronger effect = higher value
[9] = H69AR cells + 2 uM doxorubicin, measured here: viability with 2 uM doxorubicin, stronger effect = lower value
[10] = H69AR cells, compound alone cytotoxicity

Structure (SMILES)	viability [1] [%]	Her2 level [2]	viability [3]	viability [4]	viability [5]	differential viability (reversal) ([6]; H69AR cells + 2 uM doxorubicin)	viability [6, 9] [%]	viability [6, 10] [%]	inhibition [7]	inhibition [8]
O=S(=O)(c1ccc2c(c1)nc1n2CCC1)N1CCOCC1	102	87% (inactive)	102% (inactive)	102% (inactive)	98.9% (inactive)	7.71% (inactive)	91.2	98.9	-0.26% (inactive)	-4.44% (inactive)
Cc1ccc(-c2[nH]nc3c2C(c2ccc(OC(=O)N4CCOCC4)cc2)C(C#N)=C(N)O3)cc1 (stereo not given)	89	93% (inactive)	89% (inactive)	106% (inactive)	85.5% (inactive)	-10.4% (inactive)	96	85.5	-5.26% (inactive)	-11.4% (inactive)
COc1cccc(-n2c(SC3CCOC3=O)nc3ccccc3c2=O)c1 (stereo not given)	94.5	99.5% (inactive)	94.5% (inactive)	88.2% (inactive)	94.4% (inactive)	10.5% (inactive)	83.8	94.4	-5.2% (inactive)	-6.03% (inactive)
NC(=O)c1ccccc1NC(=O)CCCN1C(=O)CCC1=O	101	83.5% (inactive)	101% (inactive)	92.9% (inactive)	95.6% (inactive)	10.6% (inactive)	85	95.6	-6.89% (inactive)	-1.9% (inactive)
O=C(Nc1nc(-c2ccccc2)cs1)C1CCCCN1S(=O)(=O)c1ccccc1 (stereo not given)	100	80% (inactive)	100% (inactive)	71.5% (inactive)	73.8% (inactive)	-18.2% (inactive)	92	73.8	-0.13% (inactive)	11.4% (inactive)
CC(=O)NC(C(=O)NCC(N)=O)C(C)C (stereo not given) (Ac-[ξV]-Gly-NH2)	90	104% (inactive)	90% (inactive)	100% (inactive)	93.9% (inactive)	-1.82% (inactive)	95.7	93.9	-5.58% (inactive)	-9.05% (inactive)
N/C(=N/O)c1nc(N2CCCC2)nc(N(c2ccccc2)c2ccccc2)n1	108	93.5% (inactive)	108% (inactive)	75.9% (inactive)	65.2% (inactive)	5.79% (inactive)	59.4	65.2	-6.62% (inactive)	3.17% (inactive)
O=C(Nc1ccc(N2CCCCC2)cc1)c1ccc(F)cc1	84	106% (inactive)	84% (inactive)	80% (inactive)	83.1% (inactive)	4.35% (inactive)	78.8	83.1	1.79% (inactive)	-0.5% (inactive)
COc1cc(OC)cc(C(=O)NCCN2CCOCC2)c1	105	92% (inactive)	105% (inactive)	98.3% (inactive)	94.1% (inactive)	1.49% (inactive)	92.6	94.1	-4.47% (inactive)	-4.36% (inactive)
COC(=O)c1c(O)ccc(Oc2ccccc2)c1C(=O)OC	104	119% (inactive)	104% (inactive)	95.9% (inactive)	85.3% (inactive)	-1.09% (inactive)	86.4	85.3	-4.49% (inactive)	-4.67% (inactive)
COc1cc(NC(=O)C2CC(c3cccc(OC)c3OC)=NO2)cc(OC)c1OC (stereo not given)	83	99% (inactive)	83% (inactive)	54.9% (inactive)	27.3% (active)	-41.8% (inactive)	69.1	27.3	6.84% (inactive)	-4.18% (inactive)
Cc1ccc2ncnc(NCCCN3CCOCC3)c2c1	98.5	120% (inactive)	98.5% (inactive)	91.4% (inactive)	101% (inactive)	-0.115% (inactive)	102	101	-0.79% (inactive)	5.41% (inactive)
CN(C=O)CP(=O)(O)CCN1CCCC1=O	126	121% (inactive)	126% (inactive)	104% (inactive)	99.4% (inactive)	7.19% (inactive)	92.2	99.4	-4.47% (inactive)	0.66% (inactive)
CCOC(=O)C1CCCN(C(=O)c2cc(=O)c3ccccc3o2)C1 (stereo not given)	94.5	87% (inactive)	94.5% (inactive)	95.2% (inactive)	97.3% (inactive)	-4.92% (inactive)	102	97.3	-2.89% (inactive)	-0.95% (inactive)
COC(=O)CCc1c(C)c(C#N)c2nc3ccccc3n2c1N1CCCC1	100	84% (inactive)	100% (inactive)	98.1% (inactive)	73.2% (inactive)	45.5% (inactive)	27.7	73.2	-8.24% (inactive)	8.67% (inactive)
O=C(O)c1ccc2c(c1)N(Cc1ccccc1F)C(=O)c1ccccc1S2=O (stereo not given)	96	83.5% (inactive)	96% (inactive)	92.8% (inactive)	103% (inactive)	5.27% (inactive)	97.8	103	-3.73% (inactive)	4.43% (inactive)
